# Source: ChEMBL document CHEMBL4138128, “Structural design, synthesis and pharmacological evaluation of thiazoles against Trypanosoma cruzi” (Eur J Med Chem, 2017)
# Active and inactive are the calls of the source. The rule behind the calls is not given here.
# How the values were obtained:
# Trypanosoma cruzi [1] = assay: Antitrypanosomal activity against bloodstream trypomastigote stage of Trypanosoma cruzi Y infected in Balb/c mouse macrophages assessed as reduction in number of infected cells at 0.5 uM measured after 3 days by hoeschst staining based confocal microscopic method; type: functional, organism-based; settings: 5 uM, in the assay text read “at 5 uM” for “at 0.5 uM”
# Outline: (§1)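 BALB/c peritoneal macrophages (5x10^4/well) in DMEM/10% FBS, infected with trypomastigotes (10:1) for 2 h, washed, held 24 h, then treated 72 h (test at 8, 2, 0.5 µM; benznidazole 5 µM control). Formaldehyde-fixed, Hoechst-stained, imaged by confocal high-content microscopy for infected cells and amastigotes per 100 cells; six determinations; ANOVA with Bonferroni.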
# Trypanosoma cruzi [2] = assay: (§2) Antitrypanosomal activity against bloodstream trypomastigote stage of Trypanosoma cruzi Y infected in Balb/c mouse assessed as protection against mouse mortality at 100 mg/kg, po qd administered for 5 consecutive days starting from day 5 post infection measured up to 30 days post treatment; type: functional, organism-based
# Outline: (§3)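 Female BALB/c mice (18-22 g, 6-8 weeks) infected i.p. with 10^4 Y strain bloodstream trypomastigotes in saline; six per group. From day 5, oral dosing once daily for 5 days; vehicle saline with 20% DMSO. Parasitaemia counted as motile parasites in 5 µL tail-vein blood; reduction = (vehicle mean − treated mean)/vehicle mean × 100. Mortality followed to 30 days post-treatment.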
# [3] = Cytotoxicity against mouse J774 cells assessed as reduction in cell viability after 72 hrs by alamar blue assay; type: cell-based
# Outline: (§4)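 H9c2 or J774 cells (1 x 10^4/well) in DMEM/10% FBS preincubated 24 h, then exposed 72 h to six concentrations (0.41 to 100 µM) in triplicate, DMSO under 1%. Viability by AlamarBlue, read after 6 h at 570/600 nm; CC50 from three independent experiments; gentian violet positive control.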
# Trypanosoma cruzi [4] = assay: as §2, with “reduction in blood parasitaemia” for “protection against mouse mortality”, “on day 8 post infection relative” for “up”, “control” for “30 days post treatment”; type: functional; set-up: scale not given: the % may be the effect or the level left; outline: as §3
# Mus musculus = assay: Toxicity in Balb/c mouse infected with Trypanosoma cruzi Y trypomastigotes assessed as behavioral alteration at 100 mg/kg, po qd administered for 5 consecutive days starting from day 5 post infection; type: organism-based; settings: in vivo; outline: as §3
# [5] = Cytotoxicity against rat H9c2 cells assessed as reduction in cell viability after 72 hrs by alamar blue assay; type: cell-based; outline: as §4
# Trypanosoma cruzi [6] = assay: Antitrypanosomal activity against bloodstream trypomastigote stage of Trypanosoma cruzi Y infected in Balb/c mouse macrophages assessed as reduction in number of intracellular amastigotes at 0.5 uM measured after 3 days by hoeschst staining based confocal microscopic method; type: functional, organism-based; settings: 5 uM, in the assay text read “at 5 uM” for “at 0.5 uM”; outline: as §1
# Trypanosoma cruzi [7] = assay: as §2, with “reduction in blood parasitaemia” for “protection against mouse mortality”, “on day 12 post infection relative” for “up”, “control” for “30 days post treatment”; type: functional; set-up: scale not given: the % may be the effect or the level left; outline: as §3
# Trypanosoma cruzi [8] = assay: Antitrypanosomal activity against bloodstream trypomastigote stage of Trypanosoma cruzi Y infected in monkey LLC-MK2 cells assessed as reduction in parasite motility measured after 24 hrs by neubauer chamber method; type: functional, organism-based; settings: LLC-MK2, 24 h
# Outline: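 Y strain trypomastigotes from LLC-MK2 supernatants, 4x10^5/well, incubated 24 h at 37°C, 5% CO2 with five concentrations; viable parasites counted by motility in Neubauer chamber. Inhibition versus untreated cultures; IC50 by non-linear regression; benznidazole reference.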
smiles,measurement,setting,value
O=C(Cn1ccnc1[N+](=O)[O-])NCc1ccccc1 [BENZNIDAZOLE],Activity,Trypanosoma cruzi [1],Active
same,Activity,Trypanosoma cruzi [2],Active
same,CC50 at 72 h,[3],> 50 µM
same,Activity,Trypanosoma cruzi [4],>99%
same,Activity,Mus musculus,Non-Toxic
same,CC50 at 72 h,[5],> 50 µM
same,Activity,Trypanosoma cruzi [6],Active
same,Activity,Trypanosoma cruzi [7],>99%
same,IC50,Trypanosoma cruzi [8],10.6 µM
